Published values from different studies.
Lines come from different studies, so protocols differ.
Target: SRSF protein kinase 1 (SRPK1, Homo sapiens, UniProt Q96SB4)

SMILES | read-out | mode | technique | tested at | endpoint | value
Cc1ccc(NC(=O)c2ccc(C)c(C(F)(F)F)c2)cc1C#Cc1nn(C2CCC(O)CC2)c2ncnc(N)c12 (stereo not drawn) | cell-free assay | – | – | 10 µM | remaining signal | 106%
CN1CC(Oc2cnc(C#N)cc2-c2ccn3nc(NC(=O)C4CC4)cc3c2)C1 | enzyme activity | inhibitor | – | 1 µM | inhibition | -2%
CC(C)(O)[C@H]1CC[C@H](Nc2ccc3ncc(-c4cccc(C(F)(F)F)c4)n3n2)CC1 | enzyme activity | inhibitor | – | 1 µM | remaining activity | 100%
CC(C)(C)c1nc(-c2cccc(NS(=O)(=O)c3c(F)cccc3F)c2F)c(-c2ccnc(N)n2)s1 | enzyme activity | inhibitor | radiometric | 1 µM | remaining activity | 105%
Cc1sc(C(=O)NC2COC2)cc1-n1cc(NC(=O)Nc2c(F)cccc2Cl)cn1 | enzyme activity | inhibitor | – | 10 µM | remaining activity | 96.9%
CNC(=O)c1cc(Oc2ccc(NC(=O)Nc3ccc(Cl)c(C(F)(F)F)c3)cc2)ccn1 | enzyme activity | inhibitor | – | 0.3 µM | inhibition | -2%
CC(C)c1ccc(NC(=O)c2cccs2)c(-c2nc3ccccc3[nH]c2=O)c1 | enzyme activity | inhibitor | – | 1 µM | activity vs control | 100%
O=C1NC(=O)c2cc(Nc3ccc(F)cc3)c(Nc3ccc(F)cc3)cc21 | cell-free assay | – | – | 0.5 µM | remaining signal | 102%
COc1cc(/C=C/C(=O)CC(=O)/C=C/c2ccc(O)c(OC)c2)ccc1O | enzyme activity | inhibitor | – | 1 µM | activity vs control | 57%
Cc1ccc(C(=O)Nc2ccc(CN3CCN(C)CC3)c(C(F)(F)F)c2)cc1C#Cc1cnc2cccnn12 | enzyme activity | inhibitor | – | 23.5 nM | remaining activity | 98%
CNC(=O)c1ccc(Nc2ncc(C(F)(F)F)c(NCc3nccnc3N(C)S(C)(=O)=O)n2)cc1 | cell-free assay | – | competition with immobilised ligand | 0.1 µM | remaining binding | 51%
Cc1cc(NC(=O)c2cccc3cc(-c4cccc5[nH]nc(N)c45)ccc23)ccc1F | enzyme activity | inhibitor | – | 0.1 µM | activity vs control | 98%
N#CC1(c2ccccn2)CCN(Cc2cc(C(=O)N3CCCC3)c(=O)n3ccccc23)CC1 | cell-free assay | – | competition with immobilised ligand | 1 µM | remaining binding | 85%
Cc1ccc(Nc2nccc(N(C)c3ccc4c(C)n(C)nc4c3)n2)cc1S(N)(=O)=O | enzyme activity | inhibitor | – | 0.3 µM | inhibition | -7%
CN(c1ncccc1CNc1nc(Nc2ccc3c(c2)CC(=O)N3)ncc1C(F)(F)F)S(C)(=O)=O | enzyme activity | inhibitor | – | 1 µM | inhibition | 33.5%
Cc1cc(-n2nc(Cc3cc(F)cc(C(F)(F)F)c3)nc2C)ccc1C(N)=O | cell-free assay | – | competition with immobilised ligand | 1 µM | remaining binding | 81%
Oc1cccc(-c2nc(N3CCOCC3)c3oc4ncccc4c3n2)c1 | enzyme activity | inhibitor | – | 10 µM | remaining activity | 116%

SMILES | read-out | mode | technique | tested at | endpoint | value
CC(C)(C)C(=O)c1sc(NC2CCCCC2)nc1N | enzyme activity | inhibitor | – | 10 µM | remaining activity | 92%
Cc1ccc(NC(=O)c2ccc(CN3CCN(C)CC3)cc2)cc1Nc1nc(-c2cccnc2)cs1 | cell-free assay | – | – | 0.5 µM | remaining signal | 98.9%
CN(C)c1ncnc(-c2ccc3nc(Nc4cc(CN5CCN(C(=O)CC(F)(F)F)CC5)ccn4)[nH]c3c2)c1Cl | cell-free assay | – | competition with immobilised ligand | 1 µM | remaining binding | 47%
O=C(Nc1cnn(-c2csc(C(=O)NC3COC3)c2)c1)Nc1c(F)cccc1Cl | enzyme activity | inhibitor | – | 5 µM | remaining activity | 104%
FC(F)(F)Oc1cccc(-c2cnc3ccc(-c4ccncc4)nn23)c1 | enzyme activity | inhibitor | radiometric | 1 µM | activity vs control | 95%
CCN(CC)CCNC(=O)c1c(C)[nH]c(/C=C2\C(=O)Nc3ccc(F)cc32)c1C | enzyme activity | inhibitor | – | 10 µM | inhibition | 9%
COc1cc2ncnc(Nc3ccc(Oc4ccccc4)c(C)c3C)c2cc1OC | enzyme activity | inhibitor | – | 1 µM | inhibition | 1%
O=C(N1CCS(=O)(=O)CC1)N1C[C@H](c2ccc(OC(F)(F)F)cc2)C[C@H](c2nc(C3CC3)no2)C1 | cell-free assay | – | competition with immobilised ligand | 1 µM | remaining binding | 100%
CCCOc1ccc(OC)c(F)c1C(=O)c1ccc(C(=O)N[C@@H]2CNC[C@H]2NC(=O)c2ccc3[nH]ncc3c2)cc1 | enzyme activity | inhibitor | – | 10 µM | remaining activity | 97%
c1ccc(CNc2nc(N3CCOc4ccccc43)nc3c2CCCC3)cc1 | target engagement in cells | inhibitor | chemoproteomics | 20 mM | inhibition | 4.3%
Cc1c[nH]c2nccc(Oc3c(F)cc(Nc4cc(Cl)nc(N)n4)cc3F)c12 | cell-free assay | – | competition with immobilised ligand | 0.1 µM | remaining binding | 100%
Nc1nc(Nc2ccc(S(N)(=O)=O)cc2)nn1C(=O)c1c(F)cccc1F | cell-free assay | – | – | 0.5 µM | remaining signal | 86.4%
CS(=O)(=O)N1CCCC(NC(=O)[C@H](CCC2CCCCC2)NC(=O)c2ccc(CNC(=O)c3cnc4ccccn34)cc2)C1 (stereo partly drawn) | cell-free assay | – | competition with immobilised ligand | 0.1 µM | remaining binding | 74%
CCN(CC)c1ccc(C2=NNC(=O)CC2C)cc1[N+](=O)[O-] (stereo not drawn) | enzyme activity | inhibitor | – | 10 µM | remaining activity | 94%
O=S(=O)(NC1CCC(c2cc(F)ccc2F)(S(=O)(=O)c2ccc(Cl)cc2)CC1)C(F)(F)F (stereo not drawn) | cell-free assay | – | competition with immobilised ligand | 1 µM | remaining binding | 100%
COc1cc(Nc2cnc(C#N)c(O[C@H](C)CN(C)C)n2)ncc1-c1cnn(C)c1 | enzyme activity | inhibitor | radiometric | 10 µM | remaining activity | 88%
